Measured values published in publication PMC12391519 (Scientific Reports, 2025).

Key:
[1] = Adverse events during TEIC therapy; format: in vivo, human; conditions: ROC analysis, n = 41
Method in brief: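 Renal dysfunction was a serum creatinine rise of ≥0.3 mg/dL within 48 h, or ≥1.5-times baseline within seven days, of TEIC administration. Hepatic dysfunction was AST or ALT outside the normal limit of ≤30 IU/L (CTCAE v5.0). ROC analysis used measured free trough TEIC (ultrafiltration, HPLC-UV). The cutoff was the point where sensitivity and specificity, plotted against free concentration, gave the best result.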

[2] = Free serum TEIC trough concentration by ultrafiltration followed by HPLC; format: in vivo, human
Method in brief: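 Trough serum (1 mL) was ultrafiltered through a 30 kDa cutoff filter. The filtrate got primidone internal standard, acetonitrile deproteinisation and 0.1 M HCl/chloroform cleanup, then C18 HPLC-UV at 215 nm; calibrators were in ultrafiltered human serum. Response was […] CRP decrease plus ≥0.3 °C fever reduction for two consecutive days within 96 h. Adverse events were renal or hepatic dysfunction. Groups were compared by Mann–Whitney U.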

albumin = conditions: cited from earlier work
[3] = cited from earlier work
serum albumin = assay: Free TEIC percentage; format: in vitro ADME, human; conditions: patient serum, HPLC-UV
Method in brief: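 Free percentage is free/total trough TEIC, both measured by HPLC-UV at 215 nm; free drug was taken after 30 kDa ultrafiltration of serum. Samples were drawn before dosing on days 3–4 (loading: five doses, median 13 mg/kg every 12 h) or from day 7 (maintenance: median 7.8 mg/kg once daily). Relation to albumin was assessed by Spearman rank correlation.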

[4] = Total serum TEIC trough concentration by HPLC in patients on TEIC therapy; format: in vivo, human
Method in brief: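 Trough serum was drawn before dosing (days 3–4 of loading, day 7 onward of maintenance), centrifuged 1,800 g for 15 min at 25 °C and stored at –30 °C. It got primidone internal standard, acetonitrile deproteinisation and 0.1 M HCl/chloroform cleanup. HPLC-UV ran at 215 nm on a C18 column at 35 °C with a 10 mM phosphate pH 3.0/acetonitrile gradient at 1.0 mL/min. Calibrators were in commercial human serum; groups were compared by Mann–Whitney U.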

- Trough free concentration, loading dose period, median ([2]; loading dose period, ultrafiltration 30 kDa, HPLC-UV, median): 1.50 µg/mL
- Trough free concentration, maintenance dose period, median ([2]; maintenance dose period, ultrafiltration 30 kDa, HPLC-UV, median): 1.65 µg/mL
- Free serum TEIC concentration, patients without effective response, median ([2]; n = 7, median): 1.26 µg/mL
- Free serum TEIC concentration, patients with effective response, median ([2]; n = 17, median): 1.50 µg/mL
- Free serum TEIC concentration, single patient with efficacy ([2]; one of the 17 patients who showed efficacy, total serum TEIC < 15 µg/mL): 1.67 µg/mL
- Free serum TEIC concentration, single patient with high total concentration ([2]; one patient, total serum TEIC > 40 μg/mL): 1.78 µg/mL
- Free teicoplanin percentage, median (serum albumin; all samples, ultrafiltration 30 kDa, free/total): 6.3%
- Free teicoplanin percentage, loading dose period, median (serum albumin; loading dose period, ultrafiltration): 6.2%
- Free teicoplanin percentage, maintenance dose period, median (serum albumin; maintenance dose period, ultrafiltration): 6.3%
- Trough total concentration, loading dose period, median ([4]; loading dose period (days 3–4, median dose 13 mg/kg every 12 h), serum, HPLC-UV): 24.3 µg/mL
- Trough total concentration, maintenance dose period, median ([4]; maintenance dose period (day 7 onward, median dose 7.8 mg/kg once daily), serum, HPLC-UV): 26.2 µg/mL
- Total serum TEIC concentration, patients without effective response, median ([4]; n = 7): 21.1 µg/mL
- Total serum TEIC concentration, patients with effective response, median ([4]; n = 17): 24.8 µg/mL
Substance: Teicoplanin
- Cutoff value of free serum TEIC concentration for occurrence of adverse events [1]: 2.07 µg/mL
- Free serum TEIC concentration, single patient with adverse events ([2]; another patient, total serum TEIC < 40 μg/mL, adverse events noted): 6.31 µg/mL
- Free serum TEIC concentration, patients with adverse events, median ([2]; n = 7, median): 2.60 µg/mL
- Free serum TEIC concentration, patients without adverse events, median ([2]; n = 34, median): 1.35 µg/mL
- nKa (binding sites per albumin molecule × association constant) (albumin; analysis of Yano et al.): 1.78 (g/dL)^−1
- Protein-binding rate used by Byrne et al. (albumin): 90–95%
- Protein-binding rate (albumin; in humans, serum albumin): ≥ 90%
- Cutoff of mean free serum TEIC concentration associated with renal dysfunction ([3]; Sugiyama et al.): 4.2 µg/mL
- Effective total serum TEIC trough concentrations in clinical settings [3]: 15 to 40 µg/mL
- Effective total serum TEIC trough concentrations, complicated infections [3]: 20 to 40 µg/mL
- Effective total serum TEIC trough concentrations, uncomplicated infections [3]: 15 to 30 µg/mL
- TEIC concentration causing renal dysfunction [3]: > 60 µg/mL
- Total serum TEIC concentration, patients with adverse events, median ([4]; n = 7): 36.1 µg/mL
- Total serum TEIC concentration, patients without adverse events, median ([4]; n = 34): 30.1 µg/mL
